Measured values: ChEMBL document CHEMBL4828720, “Macrocyclic Immunoproteasome Inhibitors as a Potential Therapy for Alzheimer's Disease” (J Med Chem, 2021)
The source made the active and inactive calls. No cut-off for these calls is given here.

Columns and labels:
[1] = Toxicity in Tg2576 mouse; conditions: in vivo
[2] = Effect on RPE structural integrity in ICR mouse by immunostaining based confocal microscopic analysis; assay type: ADME
How it was run: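 RPE collected after behavioral testing from treated Tg2576 mice and from age-matched non-transgenic ICR mice. Eyecups dissected in ice-cold PBS and retina removed. Tissue permeabilized with 0.2% Triton X-100 for 15 min, blocked with 3% BSA, then anti-β-catenin (1:100) overnight at 4 °C. Alexa 555 secondary 2 h, imaged by confocal microscopy.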

[3] = system: Mus musculus; assay: Cognitive enhancing effect in Tg2576 mouse assessed as latency to enter dark compartment at 10 mg/kg, iv administered twice weekly and measured on 7 and 8 days by step-through passive avoidance test; assay type: functional, organism-based; conditions: time 7-8 day
How it was run: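 Tg2576 mice (9-month-old), 10 mg/kg twice weekly for 3 weeks. Step-through passive avoidance run 48 h after the probe test. Learning trial: 0.45 mA, 3 s shock on entering the dark room. Testing trial 24 h later (day 8) without shock, timed as latency to re-enter the dark chamber from the lighted compartment. n=5; Student's t-test.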

[4] = system: Proteasome subunit beta type-9 (Canis lupus familiaris); assay: Inhibition of canine 20S proteasome LMP2 activity in MDCK-II cells overexpressing ABCG2 using Ac-PAL-AMC as fluorogenic substrate by fluorescence assay
[5] = Metabolic stability in ICR mouse liver homogenate at 1 uM measured upto 20 mins by LC-MS/MS analysis; assay type: ADME, tissue-based; conditions: tissue homogenate
How it was run: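 Tissues from male ICR mice, 7 weeks old. Heparinized (25 IU/mL) whole blood, or liver homogenized in ice-cold PBS, prewarmed to 37 °C and spiked to a final 1 μM. Samples taken at 0, 10 and 30 min (blood) or 0, 10 and 20 min (liver). […] Remaining drug quantified by C18 LC-MS/MS.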

[6] = molecular target: T1, Proteasome subunit beta type-9 (Homo sapiens) (UniProt P28065); assay: Inhibition of human 20S proteasome LMP2 activity in human NCI/ADR-RES cells overexpressing ABCB1 using Ac-PAL-AMC as fluorogenic substrate incubated for 72 hrs in presence and absence of verapamil by fluorescence assay; assay type: cell-based
T1 sequence (whole entry): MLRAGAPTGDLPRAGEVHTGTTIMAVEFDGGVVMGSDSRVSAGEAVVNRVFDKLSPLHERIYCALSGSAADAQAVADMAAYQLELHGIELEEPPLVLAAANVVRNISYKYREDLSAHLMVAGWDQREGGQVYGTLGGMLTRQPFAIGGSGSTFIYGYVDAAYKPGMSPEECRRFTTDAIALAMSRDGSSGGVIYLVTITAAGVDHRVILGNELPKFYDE

[7] = molecular target: T2, Proteasome subunit beta type-9 (Homo sapiens, UniProt P28065); assay: Inhibition of human 20S proteasome LMP2 using Ac-PAL-AMC as fluorogenic substrate measured every minute for 1 hr by fluorescence assay
T2 sequence (P28065 whole entry): T1 sequence (whole entry)
How it was run: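 Preincubated 1 h with inhibitor at 3-10,000 nM (8 concentrations). Substrates at 100 μM: Ac-PAL-AMC (LMP2), Ac-nLPnLD-AMC (Y), Ac-ANW-AMC (LMP7). Ac-WLA-AMC (X) at 20 μM. AMC fluorescence (360/460 nm) read each minute for 1 h; 3 replicates.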

[8] = system: Proteasome subunit beta type-9 (Canis lupus familiaris); assay: Inhibition of canine 20S proteasome LMP2 activity in MDCK-II cells using Ac-PAL-AMC as fluorogenic substrate by fluorescence assay
[9] = molecular target: Proteasome subunit beta type-9 (Mus musculus) (UniProt P28076); assay: Inhibition of LMP2 in mouse BV-2 cells
Sequence of Proteasome subunit beta type-9 (Mus musculus) (P28076 whole entry, looked up): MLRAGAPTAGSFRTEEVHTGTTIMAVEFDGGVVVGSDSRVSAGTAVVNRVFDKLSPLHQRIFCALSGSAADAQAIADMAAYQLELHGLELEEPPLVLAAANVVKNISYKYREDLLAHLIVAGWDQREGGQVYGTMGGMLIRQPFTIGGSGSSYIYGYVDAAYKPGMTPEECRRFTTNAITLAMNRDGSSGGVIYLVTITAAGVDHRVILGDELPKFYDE

[10] = molecular target: Proteasome subunit beta type-9 (Mus musculus) (UniProt P28076); assay: Inhibition of LMP2 in mouse BV-2 cells assessed as reduction in LPS-stimulated IL-1alpha release by ELISA

C[C@]1(C(=O)[C@H](Cc2ccccc2)NC(=O)[C@@H]2Cc3ccc(cc3)OCCCCCCCC(=O)N3CCC[C@H]3C(=O)N2)CO1
Activity [1]: Non-Toxic
Activity [2]: Non-Toxic
Activity [3]: Active
inhibition [4]: Active
Stability [5]: Stable
inhibition [6]: Active
IC50 [7]: 184 nM
inhibition [8]: Active
inhibition [9]: Active
inhibition [10]: Active
